Laboratory results published in ChEMBL document CHEMBL3085705, “Design, chemical synthesis of 3-(9H-fluoren-9-yl)pyrrolidine-2,5-dione derivatives and biological activity against enoyl-ACP reductase (InhA) and Mycobacterium tuberculosis” (2013).
≈ marks a conversion by molar mass, not a printed value.

What was measured:
[1] = system: Mycobacterium tuberculosis; test: Antimicrobial activity against Mycobacterium tuberculosis H37Rv by two-fold serial dilution method; assay type: functional
Method in brief: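 Compounds dissolved in DMSO. Single colony grown in Middlebrook 7H9 with 0.05% Tween 80 and 10% OADC at 37 °C, no shaking, to ~10^8 CFU/mL (OD600 0.8–1.0). Diluted to ~10^7 CFU/mL; 1 μL streaked onto 7H11 agar (0.5% glycerol, 10% OADC) with two-fold serial compound dilutions. MIC is the lowest concentration inhibiting growth. Repeated three times.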

[2] = biological target: T1, Enoyl-[acyl-carrier-protein] reductase [NADH] (Mycobacterium tuberculosis) (UniProt P9WGR1); test: Inhibition of Mycobacterium tuberculosis InhA expressed in Escherichia coli using trans-2-dodecenoyl-coenzyme-A as substrate at 5 uM
T1 sequence (whole entry): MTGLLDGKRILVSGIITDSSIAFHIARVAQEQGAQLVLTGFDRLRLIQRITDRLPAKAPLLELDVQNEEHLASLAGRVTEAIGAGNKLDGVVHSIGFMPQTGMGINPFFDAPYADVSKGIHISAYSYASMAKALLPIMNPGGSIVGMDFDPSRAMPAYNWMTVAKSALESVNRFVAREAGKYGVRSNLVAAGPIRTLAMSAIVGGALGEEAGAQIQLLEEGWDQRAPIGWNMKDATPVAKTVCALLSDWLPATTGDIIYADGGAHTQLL
Method in brief: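 Recombinant M. tuberculosis wild-type InhA purified from E. coli. Reaction started by adding InhA (100 nM final) to DD-CoA (50 μM final), NADH (250 μM final) and inhibitor in 30 mM PIPES, 150 mM NaCl, pH 6.8. Percent inhibition taken from initial velocity against a no-inhibitor control. Run in triplicate.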

| Structure (SMILES) | MIC [1] [µM] | inhibition [2] [%] |
| --- | --- | --- |
| COc1cc(N2C(=O)CC(C3c4ccccc4-c4ccccc43)C2=O)cc(OC)c1OC (stereo not given) | 37.3 (≈ 16 µg/mL) |  |
| O=C1CC(C2c3ccccc3-c3ccccc32)C(=O)N1c1cc(Cl)cc(Cl)c1 (stereo not given) | 19.6 (≈ 8 µg/mL) | 31 |
| COc1cc(CN2C(=O)CC(C3c4ccccc4-c4ccccc43)C2=O)cc(OC)c1 (stereo not given) | > 38.7 |  |
| O=C(Cc1ccccc1)N1C(=O)CC(C2c3ccccc3-c3ccccc32)C1=O (stereo not given) | 41.9 (≈ 16 µg/mL) |  |
| O=C1CC(C2c3ccccc3-c3ccccc32)C(=O)N1CCc1c[nH]c2ccccc12 (stereo not given) | > 39.4 |  |
| O=C(c1ccc2[nH]ccc2c1)N1CCN(C2c3ccccc3-c3ccccc32)CC1 | > 40.7 |  |
| O=C1CC(C2c3ccccc3-c3ccccc32)C(=O)N1 (stereo not given) | 30.4 (≈ 8 µg/mL) |  |
| O=C1CC(C2c3ccccc3-c3ccccc32)C(=O)N1C(=O)c1ccccc1 (racemic) | 5.4 (≈ 1.98 µg/mL) |  |
| O=C1CC(C2c3ccccc3-c3ccccc32)C(=O)N1Cc1ccccc1 (single isomer, unassigned) | 45.3 (≈ 16 µg/mL) |  |
| CCCCCCCCC(=O)N1C(=O)CC(C2c3ccccc3-c3ccccc32)C1=O (stereo not given) | 39.7 (≈ 16 µg/mL) |  |
| O=C1CC(C2c3ccccc3-c3ccccc32)C(=O)N1c1ccc(F)cc1 (stereo not given) | > 44.8 |  |
| O=C1CC(C2c3ccccc3-c3ccccc32)C(=O)N1C(=O)c1ccc2[nH]ccc2c1 (stereo not given) | 39.4 (≈ 16 µg/mL) |  |
| O=C(CC(C(=O)O)C1c2ccccc2-c2ccccc21)Nc1cc(Cl)cc(Cl)c1 (stereo not given) | 4.7 (≈ 2 µg/mL) |  |
| O=C(CN1C(=O)CC(C2c3ccccc3-c3ccccc32)C1=O)c1ccccc1 (stereo not given) | > 41.9 |  |
| O=C(CC(C(=O)O)C1c2ccccc2-c2ccccc21)NCCc1c[nH]c2ccccc12 (stereo not given) | 37.7 (≈ 16 µg/mL) |  |
| O=C(CC(C(=O)O)C1c2ccccc2-c2ccccc21)Nc1ccc(F)cc1 (stereo not given) | 42.6 (≈ 16 µg/mL) |  |
| CCCCCCCCCN1C(=O)CC(C2c3ccccc3-c3ccccc32)C1=O (stereo not given) | 41.1 (≈ 16 µg/mL) |  |
| O=C(CC(C(=O)O)C1c2ccccc2-c2ccccc21)NNC(=O)c1ccncc1 (stereo not given) | 10 (≈ 4.01 µg/mL) |  |
| O=C(O)CC(C(=O)O)C1c2ccccc2-c2ccccc21 (stereo not given) | 28.3 (≈ 7.99 µg/mL) |  |
